Reference: ChEMBL document CHEMBL4177757, “Tight-Binding Inhibition of Human Monoamine Oxidase B by Chromone Analogs: A Kinetic, Crystallographic, and Biological Analysis” (J Med Chem, 2018)

How the values were obtained:
[1] = molecular target: T1, Amine oxidase [flavin-containing] B (Homo sapiens, UniProt P27338); assay: Tight-binding competitive inhibition of recombinant human MAO-B expressed in Pichia pastoris using benzylamine as substrate by fluorimetric horseradish peroxidase-Amplex Red-coupled assay
T1 sequence (P27338 whole entry): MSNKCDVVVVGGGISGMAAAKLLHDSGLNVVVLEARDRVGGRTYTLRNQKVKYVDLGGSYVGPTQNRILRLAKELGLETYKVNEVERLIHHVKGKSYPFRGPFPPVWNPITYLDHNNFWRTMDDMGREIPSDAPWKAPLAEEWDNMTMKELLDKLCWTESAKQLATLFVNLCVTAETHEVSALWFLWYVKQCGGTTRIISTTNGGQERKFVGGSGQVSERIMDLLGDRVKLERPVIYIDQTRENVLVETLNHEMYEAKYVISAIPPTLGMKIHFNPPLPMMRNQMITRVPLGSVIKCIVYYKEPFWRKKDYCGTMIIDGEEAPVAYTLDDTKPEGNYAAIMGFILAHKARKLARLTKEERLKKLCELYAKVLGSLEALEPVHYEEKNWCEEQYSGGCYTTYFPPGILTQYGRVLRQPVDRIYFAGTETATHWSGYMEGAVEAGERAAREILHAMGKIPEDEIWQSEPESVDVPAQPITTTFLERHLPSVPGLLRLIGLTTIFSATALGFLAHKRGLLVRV

[2] = molecular target: T1, Amine oxidase [flavin-containing] B; assay: Non-competitive inhibition of recombinant human MAO-B expressed in Pichia pastoris using benzylamine as substrate by fluorimetric horseradish peroxidase-Amplex Red-coupled assay
In short: (§1)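 Purified Pichia-expressed human MAO-B, benzylamine substrate, H2O2 detected by HRP-Amplex Red coupling. Initial rates were measured at varying substrate and inhibitor levels. Inhibition mode came from global fits to competitive, mixed, non-competitive and uncompetitive Michaelis-Menten forms, chosen by r², plus double-reciprocal plots ([…] vs 1/[S]).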

[3] = molecular target: T1, Amine oxidase [flavin-containing] B; assay: Mixed-type inhibition of recombinant human MAO-B expressed in Pichia pastoris using benzylamine as substrate by fluorimetric horseradish peroxidase-Amplex Red-coupled assay; in short: as §1
[4] = molecular target: T2, Amine oxidase [flavin-containing] A (Homo sapiens, UniProt P21397); assay: Inhibition of recombinant human MAO-A expressed in Pichia pastoris up to 100 uM using kynuramine as substrate by fluorimetric horseradish peroxidase-Amplex Red-coupled assay
T2 sequence (P21397 whole entry): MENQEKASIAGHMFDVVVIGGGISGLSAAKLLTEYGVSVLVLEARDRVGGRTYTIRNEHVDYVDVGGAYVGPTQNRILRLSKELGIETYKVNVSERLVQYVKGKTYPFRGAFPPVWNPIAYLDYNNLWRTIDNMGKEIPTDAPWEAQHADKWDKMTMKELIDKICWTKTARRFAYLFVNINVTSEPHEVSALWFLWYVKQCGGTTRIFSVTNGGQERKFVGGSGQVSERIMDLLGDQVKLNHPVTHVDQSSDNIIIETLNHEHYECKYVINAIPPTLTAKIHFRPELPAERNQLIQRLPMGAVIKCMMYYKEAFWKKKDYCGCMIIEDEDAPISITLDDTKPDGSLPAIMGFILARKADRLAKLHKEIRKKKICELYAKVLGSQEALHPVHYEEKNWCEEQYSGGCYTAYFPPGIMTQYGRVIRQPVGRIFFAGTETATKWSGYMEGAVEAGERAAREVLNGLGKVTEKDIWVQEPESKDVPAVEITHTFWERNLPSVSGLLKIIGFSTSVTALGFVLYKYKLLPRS

SMILES	Ki [1] [nM]	inhibition (INH) [2]	inhibition (INH) [3]	inhibition (INH) [4]
O=C(Nc1cccc(F)c1)c1coc2ccccc2c1=O	31	Active	Active	Not Active
O=c1c(CNc2cccc(Cl)c2)coc2ccccc12	2930			Not Active
